Experimental findings from ChEMBL document CHEMBL4052818, “Design, Synthesis, and Biological Assessment of Biased Allosteric Modulation of the Urotensin II Receptor Using Achiral 1,3,4-Benzotriazepin-2-one Turn Mimics” (J Med Chem, 2017) are described below.

Activity calls are given as the source filed them. No cut-off for these calls is given here.

In test [1] the target is T1, Urotensin-2 receptor (Rattus norvegicus) (UniProt P49684).
T1 sequence (whole entry): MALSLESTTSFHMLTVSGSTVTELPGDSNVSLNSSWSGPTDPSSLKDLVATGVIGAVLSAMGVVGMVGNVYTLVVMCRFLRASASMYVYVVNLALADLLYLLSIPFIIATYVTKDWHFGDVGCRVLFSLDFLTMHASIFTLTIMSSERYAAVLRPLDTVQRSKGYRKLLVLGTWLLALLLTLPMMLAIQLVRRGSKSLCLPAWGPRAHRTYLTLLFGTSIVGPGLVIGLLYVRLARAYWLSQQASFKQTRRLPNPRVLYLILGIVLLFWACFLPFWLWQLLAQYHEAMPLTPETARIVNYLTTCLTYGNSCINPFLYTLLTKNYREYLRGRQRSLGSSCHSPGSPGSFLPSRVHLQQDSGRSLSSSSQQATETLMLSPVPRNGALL
In words: Allosteric modulation of urotensin-2 receptor in Sprague-Dawley rat thoracic aorta assessed as change in URP-mediated aortic ring contraction by measuring URP Emax at 1 uM preincubated for 15 mins followed by URP addition relative to KCl (reference value: 118 +/- 2%).

Test [2] has as its target T1, Urotensin-2 receptor (Rattus norvegicus). Description: Allosteric modulation of urotensin-2 receptor in Sprague-Dawley rat thoracic aorta assessed as change in human urotensin-2-mediated aortic ring contraction by measuring urotensin-2 Emax at 1 uM preincubated for 15 mins followed by urotensin-2 addition relative to KCl (reference value: 103 +/- 2%).
The target is the same in test [3]. Description: Allosteric modulation of urotensin-2 receptor in Sprague-Dawley rat thoracic aorta assessed as change in URP-mediated aortic ring contraction by measuring URP Emax at 10^-5M preincubated for 15 mins followed by URP addition relative to KCl (reference value: 118 +/- 2%).
Test [4] addresses T2, Urotensin-2 receptor (Homo sapiens) (UniProt Q9UKP6).
T2 sequence (whole entry): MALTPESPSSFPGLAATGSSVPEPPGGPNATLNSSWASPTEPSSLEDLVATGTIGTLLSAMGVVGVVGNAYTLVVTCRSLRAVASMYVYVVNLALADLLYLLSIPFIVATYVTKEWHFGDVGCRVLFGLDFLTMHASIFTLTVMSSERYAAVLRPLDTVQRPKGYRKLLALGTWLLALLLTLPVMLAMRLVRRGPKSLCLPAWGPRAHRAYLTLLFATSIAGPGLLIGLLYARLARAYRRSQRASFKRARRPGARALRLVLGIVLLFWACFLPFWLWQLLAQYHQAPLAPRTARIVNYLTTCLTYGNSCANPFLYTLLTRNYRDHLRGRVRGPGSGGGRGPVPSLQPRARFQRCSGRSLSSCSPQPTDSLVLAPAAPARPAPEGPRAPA
Description: Allosteric modulation of human urotensin-2 receptor expressed in HEK293 cells assessed as change in URP-induced G12 activation by measuring URP Emax at 10^-5 M preincubated for 30 mins followed by URP addition by BRET assay (reference value: 100 +/- 7%). Type of test: cell-based. A general note: BRET reads energy transfer from a luciferase to a nearby fluorophore.

Test [5] concerns the target T2, Urotensin-2 receptor (Homo sapiens). In words: Allosteric modulation of human urotensin-2 receptor expressed in HEK293 cells assessed as change in human urotensin-2-induced Gq activation by measuring urotensin-2 Emax at 10^-5 M preincubated for 30 mins followed by urotensin-2 addition by BRET assay (reference value: 100 +/- 3%). Type of test: cell-based.
Test [6] shares this target. Description: Allosteric modulation of human urotensin-2 receptor expressed in HEK293 cells assessed as change in URP-induced Gq activation by measuring URP Emax at 10^-5 M preincubated for 30 mins followed by URP addition by BRET assay (reference value: 100 +/- 3%). It is filed as cell-based.
Test [7] has the same target. Description: Agonist activity at human urotensin-2 receptor expressed in HEK293 cells assessed as G12 activation at 10^-5 M […] by BRET assay. Type of test: cell-based. In outline:
(§1)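 HEK293-UT cells were transfected with a polycistronic BRET biosensor, 2.5 μg for Gq or 0.5 μg for G12, and grown about 40 h. They were then held 2 h in PBS with 0.1% glucose. The analogue (10−5 M) was added alone with coelenterazine 400A. The GFP10/RlucII ratio (515/410 nm) was read over 5 min and normalized to hUII or URP at 10−5 M.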

Test [8] deals with T1, Urotensin-2 receptor (Rattus norvegicus). In words: Agonist activity at urotensin-2 receptor in Sprague-Dawley rat thoracic aorta assessed as induction of aortic ring contraction at 10^-5 M incubated for 15 mins. In outline:
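Endothelium-denuded 4 mm thoracic aortic rings from adult male rats (250–300 g) were held in organ baths of oxygenated Krebs–Henseleit. A 40 mM KCl contraction served as the initial control. Each analogue was added alone at 10−5 M, and the contraction was expressed as % of the KCl response.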

Test [9] addresses T2, Urotensin-2 receptor (Homo sapiens). In words: Allosteric modulation of human urotensin-2 receptor expressed in HEK293 cells assessed as change in human urotensin-2-induced G12 activation by measuring urotensin-2 Emax at 10^-5 M preincubated for 30 mins followed by urotensin-2 addition by BRET assay (reference value: 100 +/- 6%). Type of test: cell-based.
The target in test [10] is T1, Urotensin-2 receptor (Rattus norvegicus). Description: Allosteric modulation of urotensin-2 receptor in Sprague-Dawley rat thoracic aorta assessed as change in human urotensin-2-mediated aortic ring contraction by measuring urotensin-2 Emax at 10^-5M preincubated for 15 mins followed by urotensin-2 addition relative to KCl (reference value: 103 +/- 2%).
The target in test [11] is T2, Urotensin-2 receptor (Homo sapiens). In words: Agonist activity at human urotensin-2 receptor expressed in HEK293 cells assessed as Gq activation at 10^-5 M […] by BRET assay. Type of test: cell-based. In outline:
as §1

`CC(C)[C@H](NC(=O)[C@@H]1CSSC[C@H](NC(=O)[C@H](C)N)C(=O)N[C@@H](Cc2ccccc2)C(=O)N[C@@H](Cc2ccc(-c3ccccc3)cc2)C(=O)N[C@@H](CCCCN)C(=O)N[C@@H](Cc2ccc(O)cc2)C(=O)N1)C(=O)O`: the values for the Emax in test [1] and in [2] were 102% and 61%, respectively.

Consider `NCCCCN1N=C(/C=C/c2ccc(O)cc2)c2ccccc2N(Cc2ccc(-c3ccccc3)cc2)C1=O`, for which the Emax (as a rule, the size of the effect at its maximum, as opposed to the concentration needed) in test [3] worked out at 118%; in test [4], 72%; in test [5], 92%; in [6], 92%; in [9], 103%; in test [10] it was 48%. In addition, the outcome in test [7] and in [11] was inactive. The Activity in test [8] is less than 8%.

`COc1ccc(CCC2=NN(CCCN)C(=O)N(Cc3ccc4ccccc4c3)c3ccccc32)cc1`: the maximal response (Emax) was found to be 41% in [3] and 55% in test [10]. Also, the Activity in test [8] was less than 8%.

`COc1ccc(CCC2=NN(CCCCN)C(=O)N(Cc3ccc(-c4ccccc4)cc3)c3ccccc32)cc1`: the maximum response (Emax) in [3] amounted to 84%; in [10], 82%. In test [8], the Activity is less than 8%.

Turning to `CNCCCCN1N=C(CCc2nc3ccccc3s2)c2ccccc2N(Cc2ccc(-c3ccccc3)cc2)C1=O`, the results for the maximal response (Emax) in test [3] and in test [10] were 91% and 90%, respectively. Further, the Activity in test [8] was less than 8%.

With `NCCCCN1N=C(CCc2ccc(O)cc2)c2ccccc2N(Cc2ccc3ccccc3c2)C1=O`, the Emax in test [3] was 75%; in test [4] it was 90%; in [5], 83%; in [6] it was 78%; in [9] it was 98%; in [10] it was 98%. In addition, the outcome in test [7] and in [11] was inactive. For the same compound, the Activity in test [8] is less than 8%.

In the case of `NCCCN1N=C(CCc2nc3ccccc3s2)c2ccccc2N(Cc2ccc(-c3ccccc3)cc2)C1=O`, the Emax was 99% in test [3] and 75% in test [10]. The Activity in test [8] is less than 8%.

`COc1ccc(/C=C/C2=NN(CCCN)C(=O)N(Cc3ccc(-c4ccccc4)cc3)c3ccccc32)cc1`: the maximal response (Emax) is 194% in [3] and 106% in test [10]. Further, the Activity in [8] is less than 8%.

Turning to `NCCCN1N=C(/C=C/c2ccc(O)cc2)c2ccccc2N(Cc2ccc(-c3ccccc3)cc2)C1=O`, the maximal response (Emax) was 115% in test [3] and 51% in test [10]. Also, in test [8], the Activity was less than 8%.

With `NCCCCN1N=C(/C=C/c2ccc(O)cc2)c2ccccc2N(Cc2ccc3ccccc3c2)C1=O`, the maximum response (Emax) in test [3] came to 114%; in [10], 55%. In test [8], the Activity is less than 8%.

In the case of `NCCCN1N=C(CCc2ccc(O)cc2)c2ccccc2N(Cc2ccc3ccccc3c2)C1=O`, the values for the Emax in [3] and in test [10] were 96% and 107%, respectively. Besides, the Activity in test [8] is less than 8%.

In the case of `NCCCCN1N=C(CCc2nc3ccccc3s2)c2ccccc2N(Cc2ccc(-c3ccccc3)cc2)C1=O`, the values for the Emax in test [3] and in [10] were 112% and 68%, respectively. Moreover, the Activity in test [8] was less than 8%.

Regarding `COc1ccc(/C=C/C2=NN(CCCCN)C(=O)N(Cc3ccc4ccccc4c3)c3ccccc32)cc1`, the results for the maximal effect (Emax) in test [3] and in [10] were 110% and 108%, respectively. The Activity in test [8] is less than 8%.

For `NCCCCN1N=C(CCc2nc3ccccc3s2)c2ccccc2N(Cc2ccc3ccccc3c2)C1=O`, the maximum response (Emax) worked out at 111% in test [3] and 73% in test [10]. For the same compound, the Activity in test [8] is less than 8%.

As to `COc1ccc(CCC2=NN(CCCN)C(=O)N(Cc3ccc(-c4ccccc4)cc3)c3ccccc32)cc1`, the maximal effect (Emax) in test [3] worked out at 47%; in test [10] it was 59%. The Activity in test [8] is less than 8%.

As for `COc1ccc(CCC2=NN(CCCCN)C(=O)N(Cc3ccc4ccccc4c3)c3ccccc32)cc1`, the values for the Emax in test [3] and in [10] were 72% and 55%, respectively. For the same compound, the Activity in test [8] was less than 8%.

In the case of `COc1ccc(/C=C/C2=NN(CCCCN)C(=O)N(Cc3ccc(-c4ccccc4)cc3)c3ccccc32)cc1`, the Emax in test [3] is 284%; in [4], 106%; in test [5], 80%; in [6], 83%; in test [9], 96%; in test [10] it was 83%. Besides, the result in test [7] and in test [11] was inactive. The Activity in test [8] was less than 8%.

Turning to `NCCCN1N=C(CCc2nc3ccccc3s2)c2ccccc2N(Cc2cccc3ccccc23)C1=O`, the maximum response (Emax) in test [3] was found to be 101%; in [10], 100%. Besides, in [8], the Activity is less than 8%.

Turning to `NCCCCN1N=C(CCc2nc3ccccc3s2)c2ccccc2N(Cc2cccc3ccccc23)C1=O`, the maximal response (Emax) in [3] was determined as 124%; in test [10] it was 100%. Further, the Activity in test [8] was less than 8%.

Regarding `COc1ccc(/C=C/C2=NN(CCCN)C(=O)N(Cc3ccc4ccccc4c3)c3ccccc32)cc1`, the Emax in test [3] is 120%; in test [10] it was 76%. The Activity in [8] is less than 8%.

In the case of `NCCCN1N=C(/C=C/c2ccc(O)cc2)c2ccccc2N(Cc2ccc3ccccc3c2)C1=O`, the Emax in test [3] was 111%; in [10], 59%. For the same compound, in test [8], the Activity is less than 8%.

Regarding `CNCCCCN1N=C(CCc2nc3ccccc3s2)c2ccccc2N(Cc2ccc3ccccc3c2)C1=O`, the maximum response (Emax) in [3] came to 114%; in test [10], 87%. Besides, the Activity in test [8] was less than 8%.

Turning to `NCCCN1N=C(CCc2ccc(O)cc2)c2ccccc2N(Cc2ccc(-c3ccccc3)cc2)C1=O`, the Emax in [3] came to 90%; in test [10], 95%. The Activity in test [8] is less than 8%.

With `NCCCN1N=C(CCc2nc3ccccc3s2)c2ccccc2N(Cc2ccc3ccccc3c2)C1=O`, the Emax came to 117% in [3]; 115% in test [4]; 87% in test [5]; 82% in test [6]; 96% in test [9]; 45% in test [10]. Besides, the result in test [7] and in test [11] was inactive. Further, the Activity in [8] is less than 8%.

On to `CNCCCN1N=C(CCc2nc3ccccc3s2)c2ccccc2N(Cc2ccc(-c3ccccc3)cc2)C1=O`, for which the values for the maximum response (Emax) in test [3] and in test [10] were 110% and 76%, respectively. In addition, in test [8], the Activity is less than 8%.

Turning to `NCCCCN1N=C(CCc2ccc(O)cc2)c2ccccc2N(Cc2ccc(-c3ccccc3)cc2)C1=O`, the Emax in test [3] was determined as 86%; in test [10], 118%. Also, in test [8], the Activity was less than 8%.

`CNCCCCN1N=C(CCc2nc3ccccc3s2)c2ccccc2N(Cc2cccc3ccccc23)C1=O`: the Emax in test [3] and in test [10] was 99% throughout. Further, the Activity in test [8] was less than 8%.
